Reference: ChEMBL document CHEMBL4613249, “Serendipitous Discovery of Leucine and Methionine Depletion Agents during the Search for Polyamine Transport Inhibitors” (J Med Chem, 2020)
Activity calls are given as the source filed them. No cut-off for these calls is given here.

Columns and labels:
[1] = Selectivity index, ratio of IC50 for cytotoxicity against CHO-MG cells assessed as reduction in cell viability after 48 hrs by MTS assay to IC50 for […] human L3.6PL cells assessed as reduction in cell viability after 48 hrs by MTS assay
Method in brief: (§1)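 The ratio is of 48 h IC50 values from MTS growth assays. CHO K1/CHO-MG cells were plated at 1000 cells/well and L3.6pl at 500 cells/well, drug in PBS was added after overnight incubation, and absorbance was read at 490 nm. IC50 is 50% growth versus untreated control; runs were done twice in triplicate.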

[2] = test system: L3.6pl; assay: Effect on polyamine level in human L3.6PL cells assessed as acetyl spermidine level per mg protein in supernatant at 2 uM measured after 72 hrs in presence of amine oxidase suppressor aminoguanidine by LCMS analysis (reference value: 1936 +/- 1365 pmol/mg); type: functional
[3] = test system: CHO-K1; assay: Potentiation of 0.5 uM N-(anthracenylmethyl) homospermidine-induced toxicity in CHOK1 cells assessed as increase in Ant-44-induced reduction in cell growth at 5 uM measured after 48 hrs in presence of amine oxidase suppressor aminoguanidine by microscopy analysis; type: functional, cell-based; conditions: Cricetulus griseus
Method in brief: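 CHO K1 cells treated 48 h at 37°C with Ant-44 (0.5 μM) plus 5 μM compound, after 1 mM aminoguanidine pretreatment, were examined by microscope for cell number and shape versus untreated control cells.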

[4] = test system: L3.6pl; assay: Effect on polyamine level in human L3.6PL cells assessed as acetyl spermine level per mg protein in supernatant at 5 uM measured after 72 hrs in presence of amine oxidase suppressor aminoguanidine by LCMS analysis (reference value: 77 +/- 43 pmol/mg); type: functional
[5] = test system: L3.6pl; assay: Effect on polyamine level in human L3.6PL cells assessed as spermidine level per mg protein in supernatant at 2 uM measured after 72 hrs in presence of amine oxidase suppressor aminoguanidine by LCMS analysis (reference value: 339 pmol/mg); type: functional
[6] = test system: L3.6pl; assay: Effect on polyamine level in human L3.6PL cells assessed as spermine level per mg protein in supernatant at 5 uM measured after 72 hrs in presence of amine oxidase suppressor aminoguanidine by LCMS analysis (reference value: 6152 +/- 5596 pmol/mg); type: functional
[7] = Selectivity index, ratio of IC50 for cytotoxicity against CHOK1 cells assessed as reduction in cell viability after 48 hrs by MTS assay to IC50 for […] human L3.6PL cells assessed as reduction in cell viability after 48 hrs by MTS assay; method in brief: as §1
[8] = test system: L3.6pl; assay: Effect on polyamine level in human L3.6PL cells assessed as intracellular putrescine level at 7 uM measured after 72 hrs in presence of amine oxidase suppressor aminoguanidine by LCMS analysis relative to control; type: functional; conditions: in the assay text read “by N-dansylation and HPLC analysis” for “by LCMS analysis”
Method in brief: (§2)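 L3.6pl cells, 50,000 cells/mL in 10 mL per Petri dish with 1 mM aminoguanidine, plated overnight. Dosed with compound at 2, 5 or 7 μM from PBS stocks, then 72 h at 37°C. Intracellular polyamines measured by N-dansylation and HPLC, in duplicate, as nmol/mg protein against a parallel untreated control.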

[9] = test system: CHO-K1; assay: Inhibition of polyamine transporter in CHOK1 cells assessed as rescue of 2.4 uM N-(anthracenylmethyl) homospermidine-induced toxicity by measuring cell growth at 7 uM measured after 48 hrs in presence of amine oxidase suppressor aminoguanidine by MTS assay (reference value: 23%); type: cell-based; parameters: scale not given: the % may be the effect or the level left; conditions: Cricetulus griseus
Method in brief: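 CHO K1 cells (1000 cells/well, aminoguanidine 1 mM preincubation) were given a toxic Ant-44 dose (2.4 μM) with candidate compound at 5 or 7 μM. Cells were incubated 48 h at 37°C, and relative growth versus untreated control was read by MTS.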

[10] = test system: L3.6pl; assay: Effect on polyamine level in human L3.6PL cells assessed as agmatine level per mg protein in supernatant at 2 uM measured after 72 hrs in presence of amine oxidase suppressor aminoguanidine by LCMS analysis (reference value: 101 pmol/mg); type: functional
[11] = test system: CHO-MG; assay: Induction of polyamine efflux in aminoguanidine pretreated CHO-MG cells assessed as reduction in cell viability measured after 72 hrs in presence of spermidine by MTS assay; type: ADME, cell-based, Cricetulus griseus; conditions: chinese hamster
[12] = test system: L3.6pl; assay: Effect on polyamine level in human L3.6PL cells assessed as arginine level per mg protein in supernatant at 5 uM measured after 72 hrs in presence of amine oxidase suppressor aminoguanidine by LCMS analysis (reference value: 22121 +/- 10585 pmol/mg); type: functional
[13] = test system: L3.6pl; assay: Effect on polyamine level in human L3.6PL cells assessed as glutamic acid level per mg protein in supernatant at 2 uM measured after 72 hrs in presence of amine oxidase suppressor aminoguanidine by LCMS analysis (reference value: 23412 +/- 3983 pmol/mg)
[14] = target: Large neutral amino acids transporter small subunit 1 (Homo sapiens) (UniProt Q01650); assay: Induction of LAT1-mediated polyamine efflux in aminoguanidine pretreated human L3.6PL cells assessed as reduction in cell viability up to 15 uM by MTS assay; type: cell-based; conditions: TDE = time-dependent effect
[15] = test system: L3.6pl; assay: Effect on polyamine level in human L3.6PL cells assessed as decrease in intracellular spermine level at 2 to 7 uM measured after 72 hrs in presence of amine oxidase suppressor aminoguanidine by LCMS analysis; type: functional, cell-based; conditions: in the assay text read “by N-dansylation and HPLC analysis” for “by LCMS analysis”; method in brief: as §2
[16] = test system: L3.6pl; assay: Cytotoxicity against human L3.6PL cells assessed as reduction in cell viability at 1 uM measured after 72 hrs by MTS assay; type: cell-based
Method in brief: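 L3.6pl cells given compound at increasing concentrations, alone or with Ant-44 fixed at 2 μM, for 72 h at 37°C. % cell growth by MTS against an untreated control run in parallel, in triplicate.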

[17] = test system: L3.6pl; assay: Cytotoxicity against human L3.6PL cells assessed as reduction in cell viability at 0.25 to 20 uM measured after 24 to 72 hrs by MTS assay; type: cell-based
Method in brief: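 Time course in L3.6pl cells, 500 cells/well, with compound alone for 24, 48 and 72 h exposure at 37°C. Growth by MTS absorbance at 490 nm relative to untreated control.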

[18] = test system: L3.6pl; assay: Effect on polyamine level in human L3.6PL cells assessed as ornithine level per mg protein in supernatant at 2 uM measured after 72 hrs in presence of amine oxidase suppressor aminoguanidine by LCMS analysis (reference value: 10588 +/- 3212 pmol/mg); type: functional
[19] = test system: CHO-MG; assay: Induction of polyamine efflux in aminoguanidine pretreated CHO-MG cells assessed as reduction in cell viability measured after 72 hrs in presence of putrescine by MTS assay; type: ADME, cell-based, Cricetulus griseus; conditions: chinese hamster
[20] = test system: L3.6pl; assay: Effect on polyamine level in human L3.6PL cells assessed as agmatine level per mg protein in supernatant at 5 uM measured after 72 hrs in presence of amine oxidase suppressor aminoguanidine by LCMS analysis (reference value: 101 pmol/mg); type: functional
[21] = test system: L3.6pl; assay: Effect on polyamine level in human L3.6PL cells assessed as acetyl spermidine level per mg protein in supernatant at 5 uM measured after 72 hrs in presence of amine oxidase suppressor aminoguanidine by LCMS analysis (reference value: 1936 +/- 1365 pmol/mg); type: functional

Chain of Large neutral amino acids transporter small subunit 1 (Homo sapiens) (Q01650 whole entry): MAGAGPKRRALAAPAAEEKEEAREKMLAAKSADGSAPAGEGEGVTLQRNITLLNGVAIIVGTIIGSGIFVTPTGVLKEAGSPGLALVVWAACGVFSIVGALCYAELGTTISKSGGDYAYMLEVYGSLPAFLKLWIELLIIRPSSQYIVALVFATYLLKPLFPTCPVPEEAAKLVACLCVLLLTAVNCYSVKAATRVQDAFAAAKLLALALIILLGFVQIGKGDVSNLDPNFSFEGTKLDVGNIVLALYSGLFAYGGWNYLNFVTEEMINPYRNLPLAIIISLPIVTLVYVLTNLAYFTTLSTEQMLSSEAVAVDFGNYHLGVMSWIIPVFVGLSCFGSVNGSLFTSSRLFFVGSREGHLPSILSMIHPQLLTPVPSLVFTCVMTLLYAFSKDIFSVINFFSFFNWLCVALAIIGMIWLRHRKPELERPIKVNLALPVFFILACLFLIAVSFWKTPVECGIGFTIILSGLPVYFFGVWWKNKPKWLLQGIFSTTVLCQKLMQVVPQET

With `CC(C)CCN1CCN([C@@H](CNCc2ccccc2)CC2CCCCC2)C[C@@H]1CC(C)C` the “Ratio IC50” value [1] was 2, the Activity [2] was 1649 pmol/mg and the Activity [3] was “Active”. The Activity [4] was 36 pmol/mg, the Activity [5] was 131 pmol/mg and the Activity [6] was 2690 pmol/mg. For the same compound, the “Ratio IC50” value [7] was 2, the Activity [8] was 83% and the Activity [9] was 3%. For the same compound, the Activity [10] was 297 pmol/mg, the Activity [11] was “Active” and the Activity [12] was 43243 pmol/mg. The Activity [13] was 20231 pmol/mg, the Activity [14] was “Tde” and the Activity [15] was “Active”. For the same compound, the Activity [16] was “Non-Toxic”, the Activity [17] was “Toxic” and the Activity [18] was 9249 pmol/mg. The Activity [19] was “Active”, the Activity [20] was 485 pmol/mg and the Activity [21] was 1706 pmol/mg.
